Measurements as given in ChEMBL document CHEMBL1671807, “Structure-activity relations on [1-(3,5-difluoro-4-hydroxyphenyl)-1H-pyrrol-3-yl]phenylmethanone. The effect of methoxy substitution on aldose reductase inhibitory activity and selectivity” (Bioorg Med Chem, 2011).

How the values were obtained:
Rattus norvegicus = organism: Rattus norvegicus; test: Selectivity index, ratio of IC50 for rat kidney ALR1 to IC50 for rat lens ALR2; type: tissue-based; conditions: Lens of camera-type eye
Outline: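 Ratio of IC50 values: rat kidney enzyme assayed with D-glucuronate at 37 °C, rat lens enzyme with D,L-glyceraldehyde at 30 °C. Both read as NADPH consumption at 340 nm, five compound concentrations, IC50 from the linear part of the log dose–response curve, triplicate.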

[1] = target: Aldo-keto reductase family 1 member B1 (Rattus norvegicus, UniProt P07943); test: Inhibition of rat lens ALR2; type: tissue-based, Lens of camera-type eye
Outline: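 Partially purified rat lens enzyme (water homogenate, supernatant after 40% ammonium sulfate). NADPH consumption read at 340 nm with D,L-glyceraldehyde as substrate at 30 °C. Compounds dissolved in 10% aqueous NaHCO3 and tested at five concentrations. IC50 from least-squares fit of the linear part of the log dose–response curve; triplicate.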

[2] = Antioxidant activity assessed as inhibition of AAPH-induced lipid peroxidation of DOPC liposomes; type: functional
Outline: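 Unilamellar DOPC liposomes, 0.8 mM final, in 20 mM phosphate buffer pH 7.4, incubated with compound at 10–300 µM and AAPH (10 mM final) at 50 °C for 80 min. Lipids extracted with CHCl3/MeOH 2:1 containing 0.05% BHT. Hydroperoxides read by the thiocyanate method at 500 nm against a cumene hydroperoxide calibration. IC50 from the linear part of the semilog inhibition plot; triplicate.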

[3] = Inhibition of rat kidney ALR1
Outline: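 Enzyme partially purified from Fischer-344 rat kidney by ammonium sulfate fractionation (40/50/75%) and DEAE treatment, with no detectable ALR2 activity. NADPH consumption followed at 340 nm with D-glucuronate substrate at 37 °C. Compounds in 10% aqueous NaHCO3, five concentrations. IC50 from least-squares fit of the linear part of the log dose–response; triplicate.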

[4] = Inhibition of glucose-induced sorbitol accumulation in rat lens at 100 uM (Rbv = 643.5+/-133 nmol/g); type: functional, Lens of camera-type eye

Structure (SMILES) | IC50 [1] | IC50 [2] | IC50 [3] | Ratio IC50 (Rattus norvegicus) | Activity [4]
COc1ccc(C(=O)c2cccn2-c2cc(F)c(O)c(F)c2)cc1 | 0.39 µM | 35.8 µM | 27.8 µM | 71.6 | 203.5 nmol/g
COc1ccc(C(=O)c2ccn(-c3cc(F)c(O)c(F)c3)c2)cc1 | 24.9 µM |  | > 100 µM | > 4 | 
COc1cccc(C(=O)c2cccn2-c2cc(F)c(O)c(F)c2)c1 | 1.18 µM |  | 23.5 µM | 19.9 | 
COc1cccc(C(=O)c2ccn(-c3cc(F)c(O)c(F)c3)c2)c1 | 9.93 µM |  | 51.8 µM | 5.2 | 

The next compounds have a lower IC50 [3] than those just listed; values first:

IC50 [1] | IC50 [2] | IC50 [3] | Structure (SMILES) | Ratio IC50 (Rattus norvegicus) | Activity [4]
 |  | 13.4 µM | O=C(c1ccccc1)c1ccn(-c2cc(F)c(O)c(F)c2)c1 | 33.8 | 
1.06 µM |  | 4.6 µM | O=C(c1ccccc1)c1cccn1-c1cc(F)c(O)c(F)c1 | 4.3 | 
1.26 µM |  | 1.61 µM | O=C(c1ccccc1)c1ccn(-c2ccc(F)c(O)c2F)c1 | 1.3 | 
